From ChEMBL document CHEMBL4825671, “Design, synthesis and biological evaluation of novel FXIa inhibitors with 2-phenyl-1H-imidazole-5-carboxamide moiety as P1 fragment” (Eur J Med Chem, 2021)

Key:
[1] = molecular target: T1, Coagulation factor XI (Homo sapiens, UniProt P03951); assay: Binding affinity to coagulation factor 11a (unknown origin) assessed as inhibition constant using (p-Glu-Pro-Arg-pNa,HCl) as substrate preincubated for 5 mins followed by substrate addition and measured after 10 mins
T1 sequence (P03951 19-387 limits assumed): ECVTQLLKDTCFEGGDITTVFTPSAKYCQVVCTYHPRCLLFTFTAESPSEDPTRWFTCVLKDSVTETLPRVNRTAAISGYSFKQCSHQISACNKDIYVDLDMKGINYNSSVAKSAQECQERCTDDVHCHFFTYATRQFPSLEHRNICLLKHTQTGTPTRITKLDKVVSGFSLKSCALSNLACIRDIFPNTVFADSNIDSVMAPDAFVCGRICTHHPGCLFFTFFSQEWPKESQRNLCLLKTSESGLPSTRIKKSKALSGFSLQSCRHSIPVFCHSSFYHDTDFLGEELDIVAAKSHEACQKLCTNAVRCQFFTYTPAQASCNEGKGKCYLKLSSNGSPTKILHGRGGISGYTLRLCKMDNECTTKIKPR
T1 sequence (P03951 388-625 limits assumed): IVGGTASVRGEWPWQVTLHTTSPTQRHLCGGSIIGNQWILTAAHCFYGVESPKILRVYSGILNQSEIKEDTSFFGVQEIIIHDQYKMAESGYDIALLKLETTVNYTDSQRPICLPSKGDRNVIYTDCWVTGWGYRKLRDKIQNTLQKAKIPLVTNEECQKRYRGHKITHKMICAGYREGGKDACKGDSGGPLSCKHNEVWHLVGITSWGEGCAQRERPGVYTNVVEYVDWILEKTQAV

[2] = test system: Oryctolagus cuniculus; assay: Antithrombotic activity in New Zealand White rabbit model of AV-shunt induced thrombosis assessed as reduction in thrombosis weight by measuring inhibition of thrombosis formation at 0.5 mg/kg, administered as iv bolus dose and subsequently followed by 0.8 mg/kg/hr as iv infusion relative to control; assay type: functional
How it was run: (§1)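 Male New Zealand White rabbits under urethane anesthesia (1.25 g/kg). A control-period AV shunt gave the baseline thrombus wet weight, found by subtraction. The compound in saline vehicle was then given as an IV bolus followed by continuous IV infusion via the jugular vein. A new AV shunt ran for 40 min. Result is % inhibition of thrombus formation, treatment versus control period. Three rabbits per group.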

[3] = Binding affinity to thrombin (unknown origin) assessed as inhibition constant using H-D-Phe-Pip-Arg-pNA,2HCl as substrate preincubated for 10 mins followed by substrate addition; parameters: species or system Homo sapiens
How it was run: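 Thrombin was preincubated with compound or blank buffer at 25 °C for 10 min. Chromogenic substrate was added and absorbance read at 405 nm. Compounds came from DMSO stocks (10 mM) diluted in assay buffer. IC50 was derived from a concentration range.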

[4] = molecular target: Coagulation factor X (Homo sapiens, UniProt P00742); assay: Binding affinity to coagulation factor 10a (unknown origin) assessed as inhibition constant using CH3OCO-D-CHA-Gly-Arg-pNA,ACOH as substrate preincubated for 10 mins followed by substrate addition
Coagulation factor X, sequence (P00742 41-179 limits assumed): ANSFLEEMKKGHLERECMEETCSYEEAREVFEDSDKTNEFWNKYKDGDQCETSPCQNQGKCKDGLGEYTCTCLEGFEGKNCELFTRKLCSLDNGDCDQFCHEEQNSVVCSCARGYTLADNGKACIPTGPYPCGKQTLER
Coagulation factor X, sequence (P00742 235-488 limits assumed): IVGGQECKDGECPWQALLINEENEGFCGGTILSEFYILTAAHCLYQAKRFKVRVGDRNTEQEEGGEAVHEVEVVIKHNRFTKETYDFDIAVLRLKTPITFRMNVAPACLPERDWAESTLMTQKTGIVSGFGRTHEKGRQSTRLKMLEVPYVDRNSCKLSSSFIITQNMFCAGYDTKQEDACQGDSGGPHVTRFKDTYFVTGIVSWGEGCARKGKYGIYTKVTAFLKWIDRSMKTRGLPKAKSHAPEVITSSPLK
How it was run: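 FXa was preincubated with compound or blank buffer at 25 °C for 10 min. Chromogenic substrate was added and absorbance read at 405 nm. Compounds came from DMSO stocks (10 mM) diluted in assay buffer. IC50 was derived from a concentration range.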

[5] = species on record: Homo sapiens; assay: Selectivity ratio of Ki for thrombin (unknown origin) to Ki for coagulation factor 11a (unknown origin)
[6] = molecular target: Plasma kallikrein (Homo sapiens, UniProt P03952); assay: Binding affinity to plasma kallikrein (unknown origin) assessed as inhibition constant using D-Pro-Phe,Arg,pNa,2HCl as substrate preincubated for 15 mins followed by substrate addition
Plasma kallikrein, sequence (P03952 20-390 limits assumed): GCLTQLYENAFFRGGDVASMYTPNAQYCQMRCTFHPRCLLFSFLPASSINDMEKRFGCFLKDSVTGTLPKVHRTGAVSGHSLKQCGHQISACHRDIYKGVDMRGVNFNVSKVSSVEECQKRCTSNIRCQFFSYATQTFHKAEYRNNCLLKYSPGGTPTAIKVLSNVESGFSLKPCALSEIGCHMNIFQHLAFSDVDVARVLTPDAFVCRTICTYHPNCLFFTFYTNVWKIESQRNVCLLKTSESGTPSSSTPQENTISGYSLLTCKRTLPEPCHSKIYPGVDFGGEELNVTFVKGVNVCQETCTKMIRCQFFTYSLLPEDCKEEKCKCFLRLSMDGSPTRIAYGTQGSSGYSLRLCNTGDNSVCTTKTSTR
Plasma kallikrein, sequence (P03952 391-638 limits assumed): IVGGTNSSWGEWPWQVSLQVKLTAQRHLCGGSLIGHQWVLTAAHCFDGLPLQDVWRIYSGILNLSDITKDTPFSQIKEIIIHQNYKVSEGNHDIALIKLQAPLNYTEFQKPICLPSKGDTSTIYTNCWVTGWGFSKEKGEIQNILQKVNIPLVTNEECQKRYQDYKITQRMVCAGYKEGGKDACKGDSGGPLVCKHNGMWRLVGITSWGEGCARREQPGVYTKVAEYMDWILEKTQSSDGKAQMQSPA

[7] = test system: Oryctolagus cuniculus; assay: Antithrombotic activity in New Zealand White rabbit model of AV-shunt induced thrombosis assessed as reduction in thrombosis weight by measuring inhibition of thrombosis formation at 5 mg/kg, administered as iv bolus dose and subsequently followed by 8 mg/kg/hr as iv infusion relative to control; assay type: functional; how it was run: as §1
[8] = species on record: Homo sapiens; assay: Competitive inhibition of coagulation factor 11a (unknown origin) assessed as Km at 0.01 uM using varying levels (p-Glu-Pro-Arg-pNa,HCl) as substrate by Lineweaver-Burk plot analysis
How it was run: (§2)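 Same FXIa assay (37 °C, 5 min preincubation, 405 nm read), run at four substrate levels with final concentrations of 42.5, 85, 170 and 340. Km and Vmax were taken from a Lineweaver-Burk plot using the Michaelis-Menten relationship.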

[9] = species on record: Homo sapiens; assay: Selectivity ratio of Ki for plasma kallikrein (unknown origin) to Ki for coagulation factor 11a (unknown origin)
[10] = test system: Oryctolagus cuniculus; assay: Antithrombotic activity in New Zealand White rabbit model of AV-shunt induced thrombosis assessed as reduction in thrombosis weight by measuring inhibition of thrombosis formation at 2.5 mg/kg, administered as iv bolus dose and subsequently followed by 4 mg/kg/hr as iv infusion relative to control; assay type: functional; how it was run: as §1
[11] = species on record: Homo sapiens; assay: Competitive inhibition of coagulation factor 11a (unknown origin) assessed as Km at 0.005 uM using varying levels (p-Glu-Pro-Arg-pNa,HCl) as substrate by Lineweaver-Burk plot analysis; how it was run: as §2
[12] = molecular target: T2, Coagulation factor VII (Homo sapiens, UniProt P08709); assay: Binding affinity to coagulation factor 7a (unknown origin) assessed as inhibition constant using CH3SO2-D-CHA-But-Arg-pNA,ACOH as substrate preincubated for 10 mins followed by substrate addition and further incubated for 10 mins
T2 sequence (P08709 whole entry): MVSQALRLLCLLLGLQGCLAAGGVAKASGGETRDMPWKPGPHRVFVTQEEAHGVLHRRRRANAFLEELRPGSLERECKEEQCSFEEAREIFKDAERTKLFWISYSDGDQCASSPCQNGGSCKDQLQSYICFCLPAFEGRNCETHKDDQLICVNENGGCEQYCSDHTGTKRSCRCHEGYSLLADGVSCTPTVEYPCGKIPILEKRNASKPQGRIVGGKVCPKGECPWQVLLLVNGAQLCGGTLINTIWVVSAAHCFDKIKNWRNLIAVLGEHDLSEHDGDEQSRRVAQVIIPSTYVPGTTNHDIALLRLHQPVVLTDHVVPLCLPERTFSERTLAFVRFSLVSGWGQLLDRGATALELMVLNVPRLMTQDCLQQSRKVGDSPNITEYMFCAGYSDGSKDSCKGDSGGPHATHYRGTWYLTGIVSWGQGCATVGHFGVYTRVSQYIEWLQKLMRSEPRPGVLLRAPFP
How it was run: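 FVIIa was preincubated with compound or blank buffer at 37 °C for 10 min. Chromogenic substrate was added and absorbance read at 405 nm. Compounds came from DMSO stocks (10 mM) diluted in assay buffer. IC50 was derived from a concentration range.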

[13] = species on record: Homo sapiens; assay: Selectivity ratio of Ki for coagulation factor 7a (unknown origin) to Ki for coagulation factor 11a (unknown origin)
[14] = species on record: Homo sapiens; assay: Competitive inhibition of coagulation factor 11a (unknown origin) assessed as Vmax at 0.005 to 0.04 uM using varying levels (p-Glu-Pro-Arg-pNa,HCl) as substrate by Lineweaver-Burk plot analysis; conditions: dose 0.005-0.04 µM; how it was run: as §2
[15] = species on record: Homo sapiens; assay: Competitive inhibition of coagulation factor 11a (unknown origin) assessed as Km at 0.04 uM using varying levels (p-Glu-Pro-Arg-pNa,HCl) as substrate by Lineweaver-Burk plot analysis; how it was run: as §2
[16] = species on record: Homo sapiens; assay: Competitive inhibition of coagulation factor 11a (unknown origin) assessed as Km at 0.02 uM using varying levels (p-Glu-Pro-Arg-pNa,HCl) as substrate by Lineweaver-Burk plot analysis; how it was run: as §2
[17] = species on record: Homo sapiens; assay: Selectivity ratio of Ki for coagulation factor 10a (unknown origin) to Ki for coagulation factor 11a (unknown origin)
[18] = species on record: Homo sapiens; assay: Competitive inhibition of coagulation factor 11a (unknown origin) using varying levels (p-Glu-Pro-Arg-pNa,HCl) as substrate by Lineweaver-Burk plot analysis; conditions: dose 0.005-0.04 µM; how it was run: as §2
[19] = molecular target: T1, Coagulation factor XI; assay: Inhibition of coagulation factor 11a (unknown origin) at 100 uM using (p-Glu-Pro-Arg-pNa,HCl) as substrate preincubated for 5 mins followed by substrate addition and measured after 10 mins relative to control; conditions: time 15.0 min

## Cc1nc(-c2cccc(Cl)c2F)n(O)c1C(=O)N[C@@H](Cc1ccc(NC(=O)C2CCCC2)cc1)C(=O)Nc1ccc2[nH]c(C(=O)O)cc2c1
[1]
  Ki: 33.9 nM

## COc1ccc(-c2nc(C)c(C(=O)O)n2O)cc1C#N
[1]
  Ki: 243000 nM

## Cc1nc(-c2cccc(Cl)c2F)n(C)c1C(=O)N[C@@H](Cc1ccccc1)C(=O)Nc1ccc(C(=O)O)cc1
[1]
  Ki: 22400 nM

## CC(=O)Nc1ccc(C[C@H](NC(=O)c2c(C)nc(-c3cccc(Cl)c3F)n2O)C(=O)Nc2ccc3[nH]c(C(=O)O)cc3c2)cc1
[1]
  Ki: 392 nM

## NC[C@H]1CC[C@H](C(=O)N[C@@H](Cc2ccccc2)c2nc(-c3ccc4c(N)n[nH]c4c3)c(Cl)[nH]2)CC1
[1]
  Ki: 1.5 nM
[2]
  inhibition (INH): 59.26%

## Cc1nc(-c2cccc(Cl)c2F)n(O)c1C(=O)N[C@@H](Cc1ccc(NC(=O)C2CCC2)cc1)C(=O)Nc1ccc2[nH]c(C(=O)O)cc2c1
[1]
  Ki: 22.5 nM

## Cc1nc(-c2cccc(Cl)c2F)n(O)c1C(=O)N[C@@H](Cc1ccc(NC(=O)C2CC2C)cc1)C(=O)Nc1ccc2[nH]c(C(=O)O)cc2c1 (stereo partly drawn)
[1]
  Ki: 9 nM
[3]
  Ki: > 12.5 µM
[4]
  Ki: > 8 µM
[5]
  Ratio Ki: > 400
[6]
  Ki: 192 nM
[7]
  inhibition (INH): 51.04%
[2]
  inhibition (INH): 26.8%
[8]
  Km: 60.3 µM
[9]
  Ratio Ki: 21.3
[10]
  inhibition (INH): 42.67%
[11]
  Km: 45.5 µM
[12]
  Ki: 4.19 µM
[13]
  Ratio Ki: > 400
[14]
  Vmax: 0.17 µM/min
[15]
  Km: 128 µM
[16]
  Km: 89.9 µM
[17]
  Ratio Ki: > 400
[18]
  inhibition: Dose-Dependent Effect

## Cc1nc(-c2ccc(Cl)cc2)n(O)c1C(=O)N[C@@H](Cc1ccccc1)C(=O)Nc1ccc(C(=O)O)cc1
[1]
  Ki: > 100000 nM
[19]
  inhibition: 22.5%

## Cc1nc(-c2cccc(Cl)c2F)n(O)c1C(=O)N[C@@H](Cc1ccc(N)cc1)C(=O)Nc1ccc2[nH]c(C(=O)O)cc2c1
[1]
  Ki: 3080 nM

## Cc1nc(-c2cccc(Cl)c2F)n(O)c1C(=O)N[C@@H](Cc1ccc(F)cc1)C(=O)Nc1ccc2[nH]c(C(=O)O)cc2c1
[1]
  Ki: 486 nM

## Cc1nc(-c2ccccc2Cl)n(O)c1C(=O)N[C@@H](Cc1ccccc1)C(=O)Nc1ccc(C(=O)O)cc1
[1]
  Ki: > 100000 nM
[19]
  inhibition: 34.1%

## Cc1nc(-c2cccc(Cl)c2F)n(O)c1C(=O)N[C@@H](Cc1ccc(NC(=O)C(C)C)cc1)C(=O)Nc1ccc2[nH]c(C(=O)O)cc2c1
[1]
  Ki: 156 nM

## Cc1nc(-c2cccc(Cl)c2F)n(O)c1C(=O)N[C@@H](Cc1ccc(NC(=O)CC(C)C)cc1)C(=O)Nc1ccc2[nH]c(C(=O)O)cc2c1
[1]
  Ki: 26 nM

## Cc1nc(-c2cccc(Cl)c2F)n(O)c1C(=O)N[C@@H](Cc1ccc([N+](=O)[O-])cc1)C(=O)Nc1ccc2[nH]c(C(=O)O)cc2c1
[1]
  Ki: 7320 nM

## Cc1nc(-c2cccc(Cl)c2)n(O)c1C(=O)N[C@@H](Cc1ccccc1)C(=O)Nc1ccc(C(=O)O)cc1
[1]
  Ki: 14500 nM

## Cc1nc(-c2ccc(O)c(C#N)c2)n(O)c1C(=O)O
[1]
  Ki: 228000 nM

## Cc1nc(-c2cccc(Cl)c2F)n(O)c1C(=O)N[C@@H](Cc1ccccc1)C(=O)Nc1ccc2[nH]c(C(=O)O)cc2c1
[1]
  Ki: 2820 nM

## Cc1nc(-c2cccc(Cl)c2F)n(O)c1C(=O)N[C@@H](Cc1ccccc1)C(=O)Nc1ccc(C(=O)O)cc1
[1]
  Ki: 11800 nM
